In ChEMBL document CHEMBL4118262, “Synthesis and biological evaluation of novel N-substituted nipecotic acid derivatives with an alkyne spacer as GABA uptake inhibitors” (Bioorg Med Chem, 2018):

biological target: T1, Sodium- and chloride-dependent GABA transporter 1 (Mus musculus, UniProt P31648); test: Inhibition of mouse GAT1 expressed in HEK293 cells assessed as decrease in [3H]GABA uptake preincubated for 25 mins followed by [3H]GABA addition measured after 4 mins by liquid scintillation counting analysis; assay type: cell-based
Method in brief: (§1)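 [³H]GABA uptake assay in HEK cells expressing the mGAT subtype named in the line, run in triplicate. Potencies are given as pIC₅₀ ± SEM. No SEM is given where only one triplicate measurement was made. Where 100 µM test compound left uptake at or above 50% (pIC₅₀ ≤ 4.00), the percent remaining [³H]GABA uptake at 100 µM is reported instead.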

| SMILES | IC50 |
| --- | --- |
| O=C(O)C1CCCN(CC#CCC(c2ccccc2)(c2ccccc2)c2ccccc2)C1 (racemic) | 35.5 µM |
| COc1ccc(C(OCCN2CCC[C@H](C(=O)O)C2)(c2ccc(OC)cc2)c2ccc(OC)cc2C)cc1 | 64.6 µM |
| COc1ccc(C(C#CCN2CCCC(C(=O)O)C2)(Cc2ccccc2)c2ccc(OC)cc2)cc1 (racemic) | 8.32 µM |
| COc1ccc(C(C#CCN2CCCC(C(=O)O)C2)(c2ccc(OC)cc2)c2ccc3c(c2)OCO3)cc1 (racemic) | 22.9 µM |
| COc1ccc(C(C#CCN2CCCC(C(=O)O)C2)(c2ccc(OC)cc2)c2ccsc2)cc1 (racemic) | 25.1 µM |
| COc1ccc(C(CC#CCN2CCCC(C(=O)O)C2)(c2ccc(OC)cc2)c2ccc(OC)cc2)cc1 (racemic) | 52.5 µM |
| O=C(O)C1CCCN(CCC#CC(c2ccccc2)(c2ccccc2)c2ccccc2)C1 (racemic) | 0.427 µM |
| COc1ccc(C(C#CCN2CCCC(C(=O)O)C2)(c2ccc(OC)cc2)c2ccc(OC)cc2)cc1 (racemic) | 14.5 µM |
| COc1ccc(C(OCCN2CCCC(C(=O)O)C2)(c2ccc(OC)cc2C)c2ccc(OC)cc2C)cc1 (configuration not stated) | 67.6 µM |
| COc1ccc(C(C#CCN2CCCC(C(=O)O)C2)c2ccc(OC)cc2)cc1 (racemic) | 3.72 µM |
| COc1ccc(C(C#CCCN2CCCC(C(=O)O)C2)(c2ccc(OC)cc2)c2ccc(OC)cc2)cc1 (racemic) | 15.8 µM |
| COc1ccc(C(C#CCN2CCCC(C(=O)O)C2)(c2ccc(OC)cc2)c2ccc3sccc3c2)cc1 (racemic) | 11 µM |
| COc1ccc(CC(C#CCN2CCCC(C(=O)O)C2)(c2ccc(OC)cc2)c2ccc(OC)cc2)cc1 (racemic) | 13.2 µM |

biological target: Sodium- and chloride-dependent GABA transporter 1 (Mus musculus) (UniProt P31648); test: Inhibition of [2H10]NO 711 binding to mouse GAT1 expressed in HEK293 cell membranes assessed as remaining NO711 binding at 100 uM after 40 mins by LC-ESI-MS-MS analysis relative to control

| SMILES | Activity |
| --- | --- |
| COc1ccc(C(OCCN2CCC[C@H](C(=O)O)C2)(c2ccc(OC)cc2)c2ccc(OC)cc2C)cc1 | 59% |
| COc1ccc(C(O)(C#CCN2CCCC(C(=O)O)C2)c2ccc(OC)cc2)cc1 (racemic) | 59% |
| C=C=C(CN1CCCC(C(=O)O)C1)C(c1ccc(OC)cc1)(c1ccc(OC)cc1)c1ccc(OC)cc1 (racemic) | 57% |
| COc1ccc(C(C#CCN2CCCC(C(=O)O)C2)(c2ccc(OC)cc2)c2nccn2C)cc1 (racemic) | 83% |
| C=C=C(CN1CCCC(C(=O)O)C1)C(c1ccccc1)(c1ccccc1)c1ccccc1 (racemic) | 70% |

biological target: T2, GABA transporter 4 (Mus musculus, UniProt P31650); test: Inhibition of mouse GAT4 expressed in HEK293 cells assessed as decrease in [3H]GABA uptake preincubated for 25 mins followed by [3H]GABA addition measured after 4 mins by liquid scintillation counting analysis; assay type: cell-based; method in brief: as §1
T2 sequence (P31650 whole entry): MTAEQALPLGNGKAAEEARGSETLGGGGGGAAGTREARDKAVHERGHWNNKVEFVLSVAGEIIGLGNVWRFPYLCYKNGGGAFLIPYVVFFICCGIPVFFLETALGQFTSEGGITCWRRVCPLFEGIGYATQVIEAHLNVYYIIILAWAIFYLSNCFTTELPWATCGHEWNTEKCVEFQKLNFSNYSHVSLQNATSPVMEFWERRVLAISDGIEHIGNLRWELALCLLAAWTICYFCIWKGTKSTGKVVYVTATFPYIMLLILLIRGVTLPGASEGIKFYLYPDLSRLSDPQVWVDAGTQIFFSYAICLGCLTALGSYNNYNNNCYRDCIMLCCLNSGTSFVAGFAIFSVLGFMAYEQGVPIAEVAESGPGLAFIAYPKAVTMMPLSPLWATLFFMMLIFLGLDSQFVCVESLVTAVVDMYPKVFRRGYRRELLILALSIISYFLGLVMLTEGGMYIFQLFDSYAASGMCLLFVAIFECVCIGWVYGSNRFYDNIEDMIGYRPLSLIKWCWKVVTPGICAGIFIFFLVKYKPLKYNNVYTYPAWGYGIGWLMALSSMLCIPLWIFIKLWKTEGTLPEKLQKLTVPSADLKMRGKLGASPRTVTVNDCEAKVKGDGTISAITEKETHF

| SMILES | IC50 |
| --- | --- |
| O=C(O)C1CCCN(CC#CCC(c2ccccc2)(c2ccccc2)c2ccccc2)C1 (racemic) | 70.8 µM |
| COc1ccc(C(OCCN2CCC[C@H](C(=O)O)C2)(c2ccc(OC)cc2)c2ccc(OC)cc2C)cc1 | 1.66 µM |
| COc1ccc(C(C#CCN2CCCC(C(=O)O)C2)(Cc2ccccc2)c2ccc(OC)cc2)cc1 (racemic) | 41.7 µM |
| COc1ccc(C(C#CCN2CCCC(C(=O)O)C2)(c2ccc(OC)cc2)c2ccc3c(c2)OCO3)cc1 (racemic) | 51.3 µM |
| COc1ccc(C(C#CCN2CCCC(C(=O)O)C2)(c2ccc(OC)cc2)c2ccsc2)cc1 (racemic) | 34.7 µM |
| COc1ccc(C(CC#CCN2CCCC(C(=O)O)C2)(c2ccc(OC)cc2)c2ccc(OC)cc2)cc1 (racemic) | 17.4 µM |
| C=C=C(CN1CCCC(C(=O)O)C1)C(c1ccc(OC)cc1)(c1ccc(OC)cc1)c1ccc(OC)cc1 (racemic) | 49 µM |
| COc1ccc(C(C#CCN2CCCC(C(=O)O)C2)(c2ccc(OC)cc2)c2ccc(OC)cc2)cc1 (racemic) | 29.5 µM |
| COc1ccc(C(OCCN2CCCC(C(=O)O)C2)(c2ccc(OC)cc2C)c2ccc(OC)cc2C)cc1 (configuration not stated) | 8.51 µM |
| COc1ccc(C(C#CCN2CCCC(C(=O)O)C2)c2ccc(OC)cc2)cc1 (racemic) | 23.4 µM |
| COc1ccc(C(C#CCCN2CCCC(C(=O)O)C2)(c2ccc(OC)cc2)c2ccc(OC)cc2)cc1 (racemic) | 25.7 µM |
| COc1ccc(C(C#CCN2CCCC(C(=O)O)C2)(c2ccc(OC)cc2)c2ccc3sccc3c2)cc1 (racemic) | 12 µM |
| COc1ccc(CC(C#CCN2CCCC(C(=O)O)C2)(c2ccc(OC)cc2)c2ccc(OC)cc2)cc1 (racemic) | 36.3 µM |

system: GABA transporter mGAT3 (Slc6a13) (Mus musculus); test: Inhibition of mouse GAT3 expressed in HEK293 cells assessed as decrease in [3H]GABA uptake at 100 uM preincubated for 25 mins followed by [3H]GABA addition measured after 4 mins by liquid scintillation counting analysis relative to control; design: scale not given: the % may be the effect or the level left

| SMILES | Activity |
| --- | --- |
| O=C(O)C1CCCN(CC#CCC(c2ccccc2)(c2ccccc2)c2ccccc2)C1 (racemic) | 50% |
| COc1ccc(C(C#CCN2CCCC(C(=O)O)C2)(c2ccc(OC)cc2)c2nccs2)cc1 (racemic) | 82% |
| COc1ccc(C(O)(C#CCN2CCCC(C(=O)O)C2)c2ccc(OC)cc2)cc1 (racemic) | 74% |
| O=C(O)C1CCCN(CCC#CC(c2ccccc2)(c2ccccc2)c2ccccc2)C1 (racemic) | 61% |
| COc1ccc(C(C#CCN2CCCC(C(=O)O)C2)(c2ccc(OC)cc2)c2nccn2C)cc1 (racemic) | 103% |
| C=C=C(CN1CCCC(C(=O)O)C1)C(c1ccccc1)(c1ccccc1)c1ccccc1 (racemic) | 80% |

biological target: T3, GABA transporter 4 (Mus musculus) (UniProt P31650); test: Inhibition of mouse GAT4 expressed in HEK293 cells assessed as decrease in [3H]GABA uptake at 100 uM preincubated for 25 mins followed by [3H]GABA addition measured after 4 mins by liquid scintillation counting analysis relative to control; assay type: cell-based; design: scale not given: the % may be the effect or the level left; method in brief: as §1
T3 sequence (whole entry): T2 sequence (P31650 whole entry)

| SMILES | Activity |
| --- | --- |
| COc1ccc(C(C#CCN2CCCC(C(=O)O)C2)(c2ccc(OC)cc2)c2nccs2)cc1 (racemic) | 79% |
| COc1ccc(C(O)(C#CCN2CCCC(C(=O)O)C2)c2ccc(OC)cc2)cc1 (racemic) | 69% |
| O=C(O)C1CCCN(CCC#CC(c2ccccc2)(c2ccccc2)c2ccccc2)C1 (racemic) | 64% |
| COc1ccc(C(C#CCN2CCCC(C(=O)O)C2)(c2ccc(OC)cc2)c2nccn2C)cc1 (racemic) | 91% |
| C=C=C(CN1CCCC(C(=O)O)C1)C(c1ccccc1)(c1ccccc1)c1ccccc1 (racemic) | 54% |

system: betaine/GABA transporter BGT1 (mGAT2, Slc6a12) (Mus musculus); test: Inhibition of mouse GAT2 expressed in HEK293 cells assessed as decrease in [3H]GABA uptake at 100 uM preincubated for 25 mins followed by [3H]GABA addition measured after 10 mins by liquid scintillation counting analysis relative to control; design: scale not given: the % may be the effect or the level left

| SMILES | Activity |
| --- | --- |
| O=C(O)C1CCCN(CC#CCC(c2ccccc2)(c2ccccc2)c2ccccc2)C1 (racemic) | 66% |
| COc1ccc(C(C#CCN2CCCC(C(=O)O)C2)(Cc2ccccc2)c2ccc(OC)cc2)cc1 (racemic) | 67% |
| COc1ccc(C(C#CCN2CCCC(C(=O)O)C2)(c2ccc(OC)cc2)c2nccs2)cc1 (racemic) | 84% |
| COc1ccc(C(O)(C#CCN2CCCC(C(=O)O)C2)c2ccc(OC)cc2)cc1 (racemic) | 72% |
| COc1ccc(C(C#CCN2CCCC(C(=O)O)C2)(c2ccc(OC)cc2)c2ccsc2)cc1 (racemic) | 70% |
| O=C(O)C1CCCN(CCC#CC(c2ccccc2)(c2ccccc2)c2ccccc2)C1 (racemic) | 66% |
| C=C=C(CN1CCCC(C(=O)O)C1)C(c1ccc(OC)cc1)(c1ccc(OC)cc1)c1ccc(OC)cc1 (racemic) | 77% |
| COc1ccc(C(C#CCN2CCCC(C(=O)O)C2)(c2ccc(OC)cc2)c2nccn2C)cc1 (racemic) | 106% |
| COc1ccc(C(C#CCN2CCCC(C(=O)O)C2)c2ccc(OC)cc2)cc1 (racemic) | 80% |
| COc1ccc(CC(C#CCN2CCCC(C(=O)O)C2)(c2ccc(OC)cc2)c2ccc(OC)cc2)cc1 (racemic) | 53% |
| C=C=C(CN1CCCC(C(=O)O)C1)C(c1ccccc1)(c1ccccc1)c1ccccc1 (racemic) | 87% |

biological target: Sodium- and chloride-dependent GABA transporter 1 (Mus musculus) (UniProt P31648); test: Inhibition of mouse GAT1 expressed in HEK293 cells assessed as decrease in [3H]GABA uptake at 100 uM preincubated for 25 mins followed by [3H]GABA addition measured after 4 mins by liquid scintillation counting analysis relative to control; assay type: cell-based; design: scale not given: the % may be the effect or the level left; method in brief: as §1

| SMILES | Activity |
| --- | --- |
| COc1ccc(C(C#CCN2CCCC(C(=O)O)C2)(c2ccc(OC)cc2)c2nccs2)cc1 (racemic) | 68% |
| COc1ccc(C(O)(C#CCN2CCCC(C(=O)O)C2)c2ccc(OC)cc2)cc1 (racemic) | 66% |
| C=C=C(CN1CCCC(C(=O)O)C1)C(c1ccc(OC)cc1)(c1ccc(OC)cc1)c1ccc(OC)cc1 (racemic) | 69% |
| COc1ccc(C(C#CCN2CCCC(C(=O)O)C2)(c2ccc(OC)cc2)c2nccn2C)cc1 (racemic) | 80% |
| C=C=C(CN1CCCC(C(=O)O)C1)C(c1ccccc1)(c1ccccc1)c1ccccc1 (racemic) | 62% |

biological target: T1, Sodium- and chloride-dependent GABA transporter 1; test: Inhibition of [2H10]NO 711 binding to mouse GAT1 expressed in HEK293 cell membranes after 40 mins by LC-ESI-MS-MS analysis
Method in brief: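 MS Binding Assay on mGAT1 expressed in HEK cells, with NO711 as marker. Run in triplicate. Results are reported as pKi ± SEM. Where only one triplicate measurement was made, no SEM is given.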

| SMILES | Ki |
| --- | --- |
| O=C(O)C1CCCN(CC#CCC(c2ccccc2)(c2ccccc2)c2ccccc2)C1 (racemic) | 14.5 µM |
| COc1ccc(C(C#CCN2CCCC(C(=O)O)C2)(Cc2ccccc2)c2ccc(OC)cc2)cc1 (racemic) | 2.14 µM |
| COc1ccc(C(C#CCN2CCCC(C(=O)O)C2)(c2ccc(OC)cc2)c2nccs2)cc1 (racemic) | 77.6 µM |
| COc1ccc(C(C#CCN2CCCC(C(=O)O)C2)(c2ccc(OC)cc2)c2ccc3c(c2)OCO3)cc1 (racemic) | 4.9 µM |
| COc1ccc(C(C#CCN2CCCC(C(=O)O)C2)(c2ccc(OC)cc2)c2ccsc2)cc1 (racemic) | 5.25 µM |
| COc1ccc(C(CC#CCN2CCCC(C(=O)O)C2)(c2ccc(OC)cc2)c2ccc(OC)cc2)cc1 (racemic) | 37.2 µM |
| COc1ccc(C(/C=C/CN2CCCC(C(=O)O)C2)(c2ccc(OC)cc2)c2ccc(OC)cc2)cc1 (configuration not stated) | 14.8 µM |
| O=C(O)C1CCCN(CCC#CC(c2ccccc2)(c2ccccc2)c2ccccc2)C1 (racemic) | 0.0912 µM |
| COc1ccc(C(C#CCN2CCCC(C(=O)O)C2)(c2ccc(OC)cc2)c2ccc(OC)cc2)cc1 (racemic) | 4.37 µM |
| COc1ccc(C(OCCN2CCCC(C(=O)O)C2)(c2ccc(OC)cc2C)c2ccc(OC)cc2C)cc1 (configuration not stated) | 38 µM |
| COc1ccc(C(C#CCN2CCCC(C(=O)O)C2)c2ccc(OC)cc2)cc1 (racemic) | 1.1 µM |
| COc1ccc(C(C#CCCN2CCCC(C(=O)O)C2)(c2ccc(OC)cc2)c2ccc(OC)cc2)cc1 (racemic) | 2.75 µM |
| COc1ccc(C(C#CCN2CCCC(C(=O)O)C2)(c2ccc(OC)cc2)c2ccc3sccc3c2)cc1 (racemic) | 1.91 µM |
| COc1ccc(CC(C#CCN2CCCC(C(=O)O)C2)(c2ccc(OC)cc2)c2ccc(OC)cc2)cc1 (racemic) | 1.91 µM |
